Screens deposited in PubChem BioAssay by Sanford-Burnham Center for Chemical Genomics.
A selection: hits, their analogues and other compounds. The true share with any hit is near 3.3%.
CendR NRP1 mod = alters CendR peptide binding to human NRP-1 | O14786 | FAM-RPARPAR peptide binding to NRP-1, fluorescence polarization | inhibition, % at 25 µM | 360,000 compounds, 0.85% hits;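 active = inhibition or corrected inhibition above about 18%, plus a signal ratio from 0.5 to 1.5, limit read from the data, passing the limit was not always enough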
SENP1 inh = inhibitors of human SENP1 SUMO protease catalytic domain | Q9P0U3 | recombinant SENP1 catalytic domain, CyPet-SUMO1-YPet FRET cleavage | inhibition, % at 10 µM | 360,000 compounds, 0.21% hits | AID 624204;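 active = inhibition at least 30% at 10 µM, raw YFP signal under a set limit, fluorescence ratio 0.5 to 1.5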;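 also: 0% = enzyme with DMSO and 100% = no enzyme wells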
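material = recombinant human SENP1 catalytic domain, His6-tagged | quantity = 20 pM enzyme | reagent = 25 nM SUMO1 FRET substrate | compound dosing = 10 µM single point, 0.5% DMSO | timing = 50 min enzyme reaction, room temperature, light-protected | detection = FRET, CFP and YFP emission | control set = no-enzyme low, enzyme-DMSO high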
SENP8 block-1 = blocks the human protease SENP8; Q96LD8; 330,000 compounds, 1.2% hits; purified SENP8, Z-RLRGG-aminoluciferin cleavage, luminescence; inhibition, % at 10 µM; in the data active = inhibition above about 50%
Target sequence (Q96LD8 whole entry, looked up): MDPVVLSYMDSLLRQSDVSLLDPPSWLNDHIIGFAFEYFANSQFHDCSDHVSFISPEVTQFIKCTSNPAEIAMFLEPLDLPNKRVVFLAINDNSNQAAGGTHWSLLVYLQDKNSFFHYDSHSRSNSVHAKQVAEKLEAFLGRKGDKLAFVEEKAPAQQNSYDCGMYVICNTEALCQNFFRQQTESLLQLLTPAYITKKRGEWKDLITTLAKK
SENP6 block = blocks the human protease SENP6; Q9GZR1; Recombinant SENP6 catalytic domain, aminoluciferin luminescence; inhibition, % at 10 µM; 330,000 compounds, 1.8% hits; AID 2599;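 active = inhibition above about 50% at the single tested dose, limit read from the data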;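 also: plate controls were DMSO wells with enzyme for no effect and DMSO wells lacking enzyme for full effect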
SENP8 block-2 = blocks human SENP8 cleavage of Nedd8 substrate; Q96LD8; recombinant SENP8, Nedd8 substrate fluorescence; inhibition, % at 20 µM; 360,000 compounds, 0.64% hits; AID 602440; in the data active = inhibition mostly above about 40%, no sharp cut-off; inactive = mostly below about 27%
SENP7 block = inhibitors of human SENP7 protease. 330,000 compounds, 1.5% hits. recombinant SENP7, Z-RLRGG-aminoluciferin luminescence, 40 min. inhibition, % at 5 µM;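 active = inhibition above about 50% at the single test dose, limit read from the data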;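 also: plate controls were DMSO with enzyme for no effect and no enzyme buffer wells for full effect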
Target sequence (Q9BQF6 706-1050 limits assumed): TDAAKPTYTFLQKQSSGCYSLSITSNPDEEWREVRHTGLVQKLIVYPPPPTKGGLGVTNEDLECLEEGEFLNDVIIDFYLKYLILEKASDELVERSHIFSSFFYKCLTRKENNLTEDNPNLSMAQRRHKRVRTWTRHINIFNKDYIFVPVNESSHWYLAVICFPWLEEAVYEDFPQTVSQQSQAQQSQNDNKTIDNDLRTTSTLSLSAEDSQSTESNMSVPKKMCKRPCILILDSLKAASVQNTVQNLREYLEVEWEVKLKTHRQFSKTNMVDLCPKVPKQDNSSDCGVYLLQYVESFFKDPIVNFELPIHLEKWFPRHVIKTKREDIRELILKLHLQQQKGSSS
* marks the source's active call; other numbers are inactive results; · = no result shown.

SMILES	CendR NRP1 mod	SENP1 inh	SENP8 block-1	SENP6 block	SENP8 block-2	SENP7 block
CC(/C=C/c1ccc(OCc2ccccc2)cc1)=N\O	-13.4	2.7	33.5	43.3	5.9	69.9*
CC(C)n1c(O)c(N=NC(=O)CNC(=O)Cc2ccc(Cl)cc2)c2ccccc21	21.2*	4.4	-13.9	-7.9	22.9	-7.1
CC(C)OC(=O)N(C)C[C@@H]1OCc2cn(nn2)CCCC(=O)N([C@@H](C)CO)C[C@H]1C	0.9	0.4	·	·	5.6	·
CCN(CC)S(=O)(=O)c1cccc2nsnc12	26.6*	-1.2	5.3	3.1	15.3	5.7
COC(=O)C1=CN(c2ccc(F)cc2)C(N)=C(C#N)C1c1cccc(OC)c1OC (stereo unspecified)	17.7	-44.3	·	·	-43.1	·
COc1ccc(C2CC(=O)c3cnc(N4CCc5ccccc54)nc3C2)cc1OC (stereo unspecified)	·	·	-4.4	-9.2	·	11.5
O=C(COc1ccccc1[N+](=O)[O-])N/N=C/c1cccc(OC(=O)c2ccc3c(c2)OCO3)c1	-3.8	2.0	41.7	71.2*	9.7	77.2*
O=[N+]([O-])c1ccc(O)c(/C=N/NC2=NS(=O)(=O)c3ccccc32)c1	-175.6	-23.0	82.4*	86.2*	-102.7	94.7*
COc1ccccc1Nc1nc2ccc(C)cc2cc1C#N	29.2*	-47.2	-9.9	-17.1	-3.7	5.3
CCCCn1nnnc1NCc1cccc(OC)c1OC	23.2*	-2.2	2.9	0.4	15.8	0.7
Fc1ccc2nc(-c3ccccc3)ccc2c1	5.2	0.0	·	·	17.4	·
Cc1cccc(C2=NNC(=O)C(c3ccc(Cl)cc3)C2)c1 (stereo unspecified)	24.6*	2.2	4.8	13.3	-2.6	-0.8
COC(=O)c1[nH]c2cc(OC)ccc2c1NC(=O)c1ccc2c(c1)OCO2	20.7*	1.9	-16.0	-3.6	-35.6	-8.1
CCCc1nc2ccc(NC(C)=O)cc2c(=O)n1Cc1ccc(Cl)cc1	-0.4	0.2	-2.7	24.5	-0.6	4.0
CCc1ccc(Nc2nnc(SCC(=O)NCCN3C(=O)CSC3=O)s2)cc1	0.5	2.1	22.7	51.6*	1.1	43.2
CCCNC(=O)[C@H]1N2C(=O)c3c(ccc(OC)c3OC)C2SC1(C)C (stereo partly specified)	28.3*	1.2	7.3	-8.4	-79.3	-1.5
COC(=O)[C@@]12C[C@@H](CC(=O)NCC34CC5CC(CC(C5)C3)C4)C(=O)N(CCc3ccc(OC)c(OC)c3)C1=CCC(C)(C)C2	-4.9	2.4	·	·	22.6	·
O=C(O)CS(=O)(=O)c1ccc(C(F)(F)F)cn1	35.9*	0.4	1.7	0.4	11.4	-3.3
COc1ccc(C(=O)NC(=O)Nc2ncccc2C)cc1	31.2*	2.9	0.1	4.6	6.8	1.3
CC(C)n1c(=O)c2ccccc2n1CC(=O)N1CCOCC1	-11.6	2.5	·	·	-395.1	·
CCN1C[C@@H]2[C@@H]3C(=O)N(Cc4ccccc4)C(=O)[C@@H]3[C@](CC)(C1=O)N2C(=O)c1ccc(C(F)(F)F)cc1	29.6*	-2.2	2.2	-15.2	-0.8	-3.2
COc1ccc(C2Nc3cccc(O)c3C(=O)N2Cc2ccccc2)cc1COc1ccc(NC(C)=O)cc1 (stereo unspecified)	-2.6	-1.2	·	·	-17.0	·
CC(C)(C)OC(=O)C[C@@H]1C/C=C\C[C@H](CC(=O)NCCO)C(=O)NC[C@@H](c2ccccc2)OC1=O	8.8	2.1	3.1	-4.6	12.3	-3.8
CNS(=O)(=O)c1ccc(CNC[C@H]2O[C@@H](n3ccc(N)nc3=O)[C@H](O)[C@@H]2O)cc1	-10.1	-2.1	·	·	0.5	·
Cc1ccc(NC(=O)[C@@H](CC(C)C)NC(=O)[C@@H]2Cc3ccccc3CN2)cc1	9.4	-3.2	-1.4	-1.5	9.8	17.0
SMILES	CendR NRP1 mod	SENP1 inh	SENP8 block-1	SENP6 block	SENP8 block-2	SENP7 block
NC(=O)c1ccc(C(F)(F)F)cn1	-1.7	-0.5	-2.5	5.0	18.8	-1.6
CCOCc1nnc(NC(=O)c2c(OC)cccc2OC)s1	20.3*	-0.8	1.1	-21.7	-5.3	2.3
COc1ccc(C(=O)NCc2cccs2)cc1S(=O)(=O)N1CCOCC1	3.4	-0.1	-2.5	-9.0	1.7	-0.5
O=C(/C=C/NNC(=O)c1ccccc1)c1ccc(Br)cc1	-6.5	14.0	-8.9	7.7	17.6	-7.5
COc1cccc(-c2cnc(C(O)c3ccc(CN4CCCC4)cc3)[nH]2)c1 (stereo unspecified)	-2.2	0.6	·	·	8.5	·
CN(C)Cc1cc(C(F)(F)F)ccc1C(O)(c1ccccc1)c1ccccc1	21.1*	4.3	·	·	11.0	·
Cc1cc(N/C(=N/S(=O)(=O)c2cc(F)ccc2F)c2ccccc2)n(-c2ccccc2)n1	26.6*	1.3	1.2	-7.1	4.5	8.1
Nc1sccc1C(=O)NCCN1CCOCC1	-2.1	-4.2	·	·	15.4	·
COc1ccc(N/C=C/C(=O)C(C)(C)C)cc1	31.1*	-2.9	-8.3	-18.0	-33.7	-2.5
CC(=O)c1cccc(N=Cc2c(O)c3ccccc3oc2=O)c1	-13.2	-1.8	-32.0	-40.3	-92.0	-19.3
O=C(COc1ccc2ccccc2c1)N/N=C/c1ccccn1	37.1*	-0.8	-12.8	-4.9	9.6	-10.9
O=S(=O)(c1ccc(Cl)cc1)N1CCC2(CC1)OCCO2	3.4	1.6	-7.7	-7.5	13.2	14.8
CSc1sccc1/C=C(/C#N)C(=O)c1ccco1	-31.6	0.5	1.0	2.8	-7.4	-2.6
COc1ccccc1C(=O)Nc1nnc(-c2ccccc2)s1	-8.3	-0.1	-11.4	3.8	-121.1	-7.4
COc1ccc(C)cc1NC(=O)CN1CCCC1c1ccc2c(c1)OCCCO2 (stereo unspecified)	1.2	-3.6	9.5	-9.0	6.9	-0.5
COC(=O)c1cnc(Oc2ccc(NC(=O)NC(=O)c3ccccc3Cl)cc2)cc1C(F)(F)F	28.6*	0.5	-8.9	-9.2	16.1	13.8
CCOC(=O)C1=NOC(Cn2cc(C#N)c(=O)n(C)c2=O)C1 (stereo unspecified)	36.4*	-0.5	-10.0	-32.4	-0.6	-3.3
CCC(=O)N(CC)Cc1cc(=O)[nH]c2ccccc12	3.7	2.9	-2.9	4.5	-3.9	-7.1
Cc1csc(NC(=O)c2cc(-c3ccccc3)nc3ccccc23)n1	35.0*	-2.3	-3.7	6.8	18.6	2.0
CCOCCCNS(=O)(=O)c1ccccc1	-2.6	-0.7	-10.0	-11.6	13.4	-1.4
O=C(NCc1ccccc1)C1CCC1	40.3*	0.1	-6.3	-8.7	18.0	-7.4
Nc1nnnn1/N=C/c1ccc(Br)cc1	-0.2	0.2	-3.8	-6.5	7.1	-1.9
CSc1ccc(C(=O)C2CCCN(S(=O)(=O)N(C)C)C2)cc1 (stereo unspecified)	-1.2	-0.4	2.4	3.6	0.2	9.8
O=[N+]([O-])c1c(Nc2ccccn2)cc(Cl)c2nonc12	137.1	-1.8	42.9	87.0*	68.2*	95.3*
